# HGIII-sPLA2 inh: Blocks human group III sPLA2 activity; Q9NZ20; QFRET BODIPY PC-A2 liposome hydrolysis, fluorescence; inhibition, % at 12.2 µM; hit rate 0.56% among 370,000; AID 743126;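 active means inhibition above mean plus 3 SD of compounds lying within the high and low control bounds, cut at about 19% in these data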;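 further: 0% = median of test compound wells and 100% = no enzyme DMSO wells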
# Target sequence (Q9NZ20 whole entry, looked up): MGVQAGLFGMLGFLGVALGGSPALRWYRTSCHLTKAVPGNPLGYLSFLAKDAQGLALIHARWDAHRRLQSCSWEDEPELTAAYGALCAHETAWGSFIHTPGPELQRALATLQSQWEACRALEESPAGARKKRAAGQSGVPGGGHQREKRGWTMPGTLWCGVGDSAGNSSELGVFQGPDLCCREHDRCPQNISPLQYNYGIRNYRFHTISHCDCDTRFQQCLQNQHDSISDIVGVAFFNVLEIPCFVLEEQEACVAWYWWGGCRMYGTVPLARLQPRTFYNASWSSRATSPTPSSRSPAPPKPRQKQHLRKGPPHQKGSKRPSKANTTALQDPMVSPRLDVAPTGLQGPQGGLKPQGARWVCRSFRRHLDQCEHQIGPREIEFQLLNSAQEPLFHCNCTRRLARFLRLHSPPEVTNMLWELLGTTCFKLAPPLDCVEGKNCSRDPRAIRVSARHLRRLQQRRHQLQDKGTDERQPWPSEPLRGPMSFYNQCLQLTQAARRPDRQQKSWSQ
# IMP-1 inh: blocks Pseudomonas aeruginosa IMP-1 metallo-beta-lactamase; purified IMP-1, nitrocefin hydrolysis, epi-absorbance fluorescence; inhibition, % at 5.6 µM; hit rate 0.45% among 290,000; AID 1556;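 active means inhibition above the mean plus 3 SD of all compounds in the same screening run, cut at about 4.5% in these data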;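 further: 0% = IMP-1 with DMSO and 100% = DMSO wells lacking enzyme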
#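 system = purified recombinant IMP-1 beta-lactamase | amount = 0.2 nM IMP-1, as dispensed | medium = HEPES buffer pH 7.1 with ZnSO4 and Brij 35 | times = 25 °C, 15 min preincubation, 25 min reaction | detection = plate fluorescence quenching by hydrolysis product, ex 480/em 530 nm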
# PfM18AAP inh: PfM18AAP enzyme inhibition; recombinant PfM18AAP, H-Glu-NHMec fluorogenic cleavage; inhibition, % at 7.35 µM; hit rate 1.2% among 290,000;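 active means inhibition above the campaign mean inhibition over all tested compounds plus 3 SD, cut at about 28% in these data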;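 further: 0% = plate median of test compound wells and 100% = 2 mM ZnCl2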
# VIM-2 inh: inhibitors of Pseudomonas aeruginosa VIM-2 metallo-beta-lactamase; purified VIM-2, nitrocefin hydrolysis, epi-absorbance fluorescence; inhibition, % at 5.6 µM; hit rate 0.89% among 290,000; AID 1527;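 active means inhibition above the mean of all tested compounds plus 3 SD, cutoff set per screening run, cut at about 7.5% in these data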;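 further: red hydrolysis product quenches plate fluorescence so inhibitors raise well fluorescence; 0% = enzyme with DMSO and 100% = DMSO without enzyme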
# hGIII sPLA2 conf: human GIII-sPLA2 inhibition, confirmation; inhibition, % at 12.2 µM; recombinant hGIII-sPLA2, BODIPY PC-A2 QFRET fluorescence; hit rate 34% among 2,000; shares compounds with HGIII-sPLA2 inh;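 active means mean inhibition across triplicates above the hit cutoff set in the earlier primary screen, cut at about 19% in these data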;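 further: 0% = enzyme with DMSO and 100% = DMSO wells lacking enzyme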
# BODIPY interf: counter-screen for HGIII-sPLA2 inhibitors: 535nm fluorescence interference | hit rate 8.5% among 2,000 | BODIPY FL product fluorescence interference, QFRET | inhibition, % at 12.2 µM | AID 743282 | shares compounds with HGIII-sPLA2 inh;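 active means average inhibition above the solvent-only control mean plus 3 SD, cut at about 6% in these data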;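 further: 0% = DMSO with substrate plus product and 100% = DMSO with substrate alone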
# 535nm interf DR: interferes with 535nm fluorescence in dose response counter-screen; shares compounds with HGIII-sPLA2 inh; 240 tested, under 10 active; IC50, µM; BODIPY FL product fluorescence interference, cell-free;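 active means IC50 at or below 10 µM; inactive means IC50 above 10 µM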
# An asterisk follows results filed as active; · = no result shown. An excerpt weighted towards active compounds, which were near 2.4% of everything screened.
SMILES,HGIII-sPLA2 inh,IMP-1 inh,PfM18AAP inh,VIM-2 inh,hGIII sPLA2 conf,BODIPY interf,others
Cc1cc(Br)ccc1NC(=O)CNC(=O)CN(C)Cc1nc2ccccc2c(=O)[nH]1,24.6*,-2.9,0.9,-2.3,15.7,-16.3,
O=C(CSc1cccc[n+]1[O-])Nc1cc2c(cc1Cl)C(=O)c1ccccc1C2=O,19.5*,-1.4,23.3,-0.9,-7.9,6.5*,
CC(=O)Nc1ccc(NC(=S)NC(=O)c2ccc(-c3ccccc3)cc2)cc1,3.7,·,·,·,·,·,
O=C(/C=C/c1cccs1)c1ccc([N+](=O)[O-])cc1,21.1*,0.2,15.4,2.5,4.3,-2.4,
CC(=O)N1C[C@H]2CON(C)[C@H]2C[C@H]1c1ccc(-c2cccnc2)cc1,15.9,·,·,·,·,·,
Nc1[nH]c(C(=O)c2ccccc2)c(-c2ccccc2C(F)(F)F)c1C(=O)c1cccs1,19.8*,·,·,·,9.9,-5.9,
S=c1[nH]nc(-c2ccccn2)n1/N=C/c1cccc2ccccc12,21.4*,-6.0,2.7,0.4,26.6*,4.5,
Cc1ccccc1C(=O)NC1CCN(CC(=O)N2CCCCC2C)CC1 (centres undefined),0.1,-0.1,-8.2,-0.8,·,·,
Clc1cccc(C[n+]2cc(-c3ccccc3)n3c2CCC3)c1,19.3*,-2.7,3.2,1.0,5.4,-25.7,
O=C(Nc1ccc(F)c(S(=O)(=O)N2CCOCC2)c1)C1CCCCC1,-0.9,·,·,·,·,·,
CC(C)Sc1nc(SCC(=O)NCc2ccco2)c2c3c(sc2n1)COC(C)(C)C3,-0.8,-2.9,5.3,0.8,·,·,
CCOC(=O)CCNC(=O)N1CCCC(CCC(=O)N(C)CCc2ccccn2)C1 (centres undefined),24.2*,-2.6,-0.3,-1.3,-0.1,-9.9,
CCOC(=O)CNc1ncc([N+](=O)[O-])cc1C#N,21.6*,-3.9,3.0,-2.4,-2.9,-8.5,
